What was measured:
Danio rerio [1] = species: Danio rerio; experiment: Toxicity in transgenic zebrafish larvae harboring Fli-1 gene assessed as maximum tolerated dosage after 24 hrs; format: organism-based; conditions: in vivo
Method in brief: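 Fertilized eggs of the fli-1:EGFP line reared in E3 embryo medium at 28 °C, with PTU added at 20 hpf to block pigmentation. Compounds were dissolved in DMSO and diluted in Danieau's 0.3X, final DMSO ≤1%. Larvae at 4 dpf, 5 per well, were exposed for 24 h to 10, 30 and 100 (highest) concentrations and checked by light microscopy at 5 dpf. MTC is the highest concentration giving no death or toxicity signs.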

Danio rerio [2] = species: Danio rerio; experiment: Antiinflammatory activity in transgenic zebrafish larvae harboring Fli-1 gene assessed as LPS-stimulated leukocyte migration to injury zone of tail transected larvae at 1 uM after 20 to 22 hrs by microscopy; format: functional
Method in brief: (§1)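 Transgenic fli-1:EGFP zebrafish were reared in E3 at 28 °C, with PTU added at 20 hpf. Compounds were dissolved in DMSO and diluted in Danieau's, with final DMSO ≤1%. Ten 4-dpf larvae per group were pretreated for 1 h, anaesthetised with tricaine and tail-transected. They were then incubated with compound plus LPS for 20–22 h, fixed in 4% PFA and stained with Leucognost. Leukocyte migration to the tail tip was scored microscopically as relative leukocyte migration. Run in triplicate.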

Danio rerio [3] = species: Danio rerio; experiment: Antiinflammatory activity in transgenic zebrafish larvae harboring Fli-1 gene assessed as LPS-stimulated leukocyte migration to injury zone of tail transected larvae at 3 uM after 20 to 22 hrs by microscopy; format: functional; method in brief: as §1
Danio rerio [4] = species: Danio rerio; experiment: Antiinflammatory activity in transgenic zebrafish larvae harboring Fli-1 gene assessed as LPS-stimulated leukocyte migration to injury zone of tail transected larvae at 10 uM after 20 to 22 hrs by microscopy; format: functional; method in brief: as §1
Danio rerio [5] = species: Danio rerio; experiment: Antiinflammatory activity in transgenic zebrafish larvae harboring Fli-1 gene assessed as LPS-stimulated leukocyte migration to injury zone of tail transected larvae at 30 uM after 20 to 22 hrs by microscopy; format: functional; method in brief: as §1
Danio rerio [6] = species: Danio rerio; experiment: Antiinflammatory activity in transgenic zebrafish larvae harboring Fli-1 gene assessed as LPS-stimulated leukocyte migration to injury zone of tail transected larvae at 100 uM after 20 to 22 hrs by microscopy; format: functional; method in brief: as §1
J774 [7] = experiment: Cytotoxicity against mouse J774 cells at 1 ug/mL after 24 hrs by MTT assay; format: functional
Method in brief: (§2)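 J774 macrophages in RPMI-1640 with 20% heat-inactivated FCS were seeded at 70,000 cells/well and allowed to attach for 24 h at 37 °C. They were exposed to compounds for 24 h (final DMSO ≤0.2%), then given MTT 0.4 mg/mL for 60 min; formazan was dissolved in DMSO and read at OD595. %Cytotoxicity was calculated against growth controls, corrected for compound-in-medium blanks. Each concentration was tested three times, in duplicate assays.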

J774 [8] = experiment: Cytotoxicity against mouse J774 cells at 10 ug/mL after 24 hrs by MTT assay; format: functional; method in brief: as §2
J774 [9] = experiment: Cytotoxicity against mouse J774 cells at 100 ug/mL after 24 hrs by MTT assay; format: functional; method in brief: as §2
Mus musculus [10] = experiment: Antiinflammatory activity against TPA-induced ear edema in Swiss mouse assessed as inhibition of increase in ear weight at 0.5 mg/ear administered topically measured after 4 hrs relative to control; format: functional
Method in brief: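 Female Swiss mice (25–30 g, groups of six) received TPA in acetone topically on the right ear, with the left ear as control. Compound in acetone was applied at the same time. After 4 h, 6 mm punches from both ears were weighed. Oedema was taken as the weight difference between ears, and inhibition % was calculated versus the vehicle group. Mean ± SEM, Dunnett's test.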

Mus musculus [11] = species: Mus musculus; experiment: Inhibition of MPO activity in TPA-induced Swiss mouse ear tissue homogenates after 3 mins relative to control; format: functional, organism-based; design: concentration or dose not given beside the values
Method in brief: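 Ear tissue was homogenised at 0 °C in 80 mM phosphate buffer with 0.5% HTAB, then centrifuged at 10300g for 20 min at 4 °C. Supernatant, in triplicate, was mixed with phosphate buffer (pH 5.4) and H2O2. The reaction was started with TMB in 8% DMF, run 3 min at 37 °C and stopped with NaOAc/HOAc pH 3.0. A630 was read, and inhibition % was calculated versus the vehicle group.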

Danio rerio [12] = species: Danio rerio; experiment: Antiinflammatory activity in transgenic zebrafish larvae harboring Fli-1 gene assessed as LPS-stimulated leukocyte migration to injury zone of tail transected larvae at 0.3 uM after 20 to 22 hrs by microscopy; format: functional; method in brief: as §1
Danio rerio [13] = species: Danio rerio; experiment: Toxicity to transgenic zebrafish larvae harboring Fli-1 gene at 100 uM after 24 hrs; conditions: in vivo
J774 [14] = experiment: Cytotoxicity against mouse J774 cells at 256 uM after 24 hrs by MTT assay; format: functional; method in brief: as §2
J774 [15] = experiment: Cytotoxicity against mouse J774 cells at 128 uM after 24 hrs by MTT assay; format: functional; method in brief: as §2
J774 [16] = experiment: Cytotoxicity against mouse J774 cells at 64 uM after 24 hrs by MTT assay; format: functional; method in brief: as §2

Structure (SMILES)	MTD (Danio rerio [1]) [µM]	Ratio (Danio rerio [2])	Ratio (Danio rerio [3])	Ratio (Danio rerio [4])	Ratio (Danio rerio [5])	also measured
COc1nn(Cc2ccccc2-c2ccccc2Cn2nc(OC)c3cc([N+](=O)[O-])ccc32)c2ccc([N+](=O)[O-])cc12	10	0.84	0.87	0.69	–	–
O=c1[nH]n(Cc2cccc(Cn3[nH]c(=O)c4cc([N+](=O)[O-])ccc43)c2)c2ccc([N+](=O)[O-])cc12	10	0.87	0.8	0.64	–	–
COc1ccc(Cn2[nH]c(=O)c3cc([N+](=O)[O-])ccc32)cc1	10	0.87	0.87	0.8	–	–
O=c1[nH]n(Cc2ccccc2Cl)c2ccc([N+](=O)[O-])cc12	30	–	0.78	0.22	0.26	–
CCCn1c2ccc([N+](=O)[O-])cc2c(=O)n1Cc1ccccc1	30	–	0.89	0.86	0.16	–
O=c1[nH]n(Cc2ccccc2F)c2ccc([N+](=O)[O-])cc12	10	0.91	0.84	0.3	–	–
COc1nn(Cc2ccccc2F)c2ccc([N+](=O)[O-])cc12	30	–	0.86	0.92	0.87	–
O=C(Cc1cc([N+](=O)[O-])ccc1F)NN1Cc2ccccc2C1	> 100	–	–	0.89	0.87	Ratio (Danio rerio [6]): 0.5
O=[N+]([O-])c1ccc2[nH]nc(OCc3ccccc3Cl)c2c1	10	0.62	0.65	0.41	–	Activity (J774 [7]): 4.4%; Activity (J774 [8]): 9.4%; Activity (J774 [9]): 96.4%; inhibition (INH) (Mus musculus [10]): 91%; inhibition (Mus musculus [11]): 63%
Cn1c2ccc([N+](=O)[O-])cc2c(=O)n1Cc1ccccc1	30	–	0.67	0.63	0.27	Activity (J774 [7]): 11.5%; Activity (J774 [8]): 21%; Activity (J774 [9]): 57.5%; inhibition (INH) (Mus musculus [10]): 104%; inhibition (Mus musculus [11]): 67%
O=C1C2=Cc3ccccc3CCN2c2ccccc21	3	0.4	0.24	–	–	Ratio (Danio rerio [12]): 0.64; Activity (J774 [7]): 3.4%; Activity (J774 [8]): 9.4%; Activity (J774 [9]): 73.1%; inhibition (INH) (Mus musculus [10]): 73%; inhibition (Mus musculus [11]): 56%; Activity (Danio rerio [13]): Toxic
O=[N+]([O-])c1ccc2c(c1)c(OCc1ccccc1)nn2Cc1ccccc1	10	0.94	0.75	0.73	–	–
O=c1[nH]n(Cc2ccccn2)c2ccc([N+](=O)[O-])cc12	> 100	–	–	0.83	0.74	Ratio (Danio rerio [6]): 0.59
O=c1c2cc([N+](=O)[O-])ccc2[nH]n1Cc1ccccc1	> 100	–	–	0.81	0.65	Ratio (Danio rerio [6]): 0.39
O=c1[nH]n(Cc2ccccc2-c2ccccc2Cn2[nH]c(=O)c3cc([N+](=O)[O-])ccc32)c2ccc([N+](=O)[O-])cc12	10	0.72	0.92	0.85	–	–
Cn1c(=O)c2cc([N+](=O)[O-])ccc2n1Cc1ccccc1	30	–	0.6	0.46	0.26	Activity (J774 [7]): 32.8%; Activity (J774 [8]): 43.9%; Activity (J774 [9]): 58.4%; inhibition (INH) (Mus musculus [10]): 97%; inhibition (Mus musculus [11]): 56%
O=c1[nH]n(Cc2ccccc2)c2ccc([N+](=O)[O-])cc12	10	0.88	0.67	0.46	–	–

Structure (SMILES)	MTD (Danio rerio [1]) [µM]	Ratio (Danio rerio [2])	Ratio (Danio rerio [3])	Ratio (Danio rerio [4])	Ratio (Danio rerio [5])	also measured
O=c1[nH]n(Cc2ccccc2OCc2ccccc2)c2ccc([N+](=O)[O-])cc12	10	0.94	0.76	0.84	–	–
O=c1[nH]n(Cc2ccccc2F)c2ccccc12	30	–	0.46	0.25	0.17	inhibition (INH) (Mus musculus [10]): 32%; inhibition (Mus musculus [11]): -3%
O=c1c2cc([N+](=O)[O-])ccc2n(Cc2ccccc2)n1Cc1ccccc1	10	0.58	0.65	0.35	–	Activity (J774 [14]): 57.87%; Activity (J774 [15]): 64%; Activity (J774 [16]): 9.77%; inhibition (INH) (Mus musculus [10]): 80%; inhibition (Mus musculus [11]): 36%
O=C(NN1Cc2ccccc2C1)c1cc([N+](=O)[O-])ccc1Cl	> 100	–	–	0.93	0.93	Ratio (Danio rerio [6]): 0.7
O=c1c2cccnc2n2n1Cc1ccccc1C2	30	–	0.89	0.8	0.52	–
O=c1[nH]n(Cc2ccccc2O)c2ccc([N+](=O)[O-])cc12	> 100	–	–	0.86	0.61	Ratio (Danio rerio [6]): 0.27
O=C(NCc1cc([N+](=O)[O-])ccc1N1CCc2ccccc2C1)NCc1cc([N+](=O)[O-])ccc1N1CCc2ccccc2C1	10	0.85	0.82	0.81	–	–
O=c1[nH]n(Cc2ccccc2CCl)c2ccc([N+](=O)[O-])cc12	10	0.83	0.78	0.33	–	–
O=c1c2cc([N+](=O)[O-])ccc2[nH]n1Cc1ccccn1	> 100	–	–	0.94	0.62	Ratio (Danio rerio [6]): 0.66
O=[N+]([O-])c1ccc2c(c1)CC([O-])=N[N+]21CCCCC1	> 100	–	–	0.86	0.89	Ratio (Danio rerio [6]): 0.81
O=C1Nc2cc([N+](=O)[O-])ccc2N2Cc3ccccc3CC12 (stereo not given)	10	0.75	0.71	0.77	–	–
CCOCc1ccccc1CCN1CC(=O)Nc2cc([N+](=O)[O-])ccc21	10	0.59	0.62	0.48	–	–
CN(C)CCCOc1nn(Cc2ccccc2F)c2ccc([N+](=O)[O-])cc12	30	–	0.74	0.89	0.97	–
O=c1c2cc([N+](=O)[O-])ccc2n2n1Cc1ccccc1C2	10	0.56	0.54	0.29	–	–
COc1ccc2c(c1)c(CC(=O)O)c(C)n2C(=O)c1ccc(Cl)cc1 [INDOMETHACIN]	> 100	0.54	0.5	0.48	0.38	Ratio (Danio rerio [12]): 0.57; Ratio (Danio rerio [6]): 0.28; inhibition (INH) (Mus musculus [10]): 97%; inhibition (Mus musculus [11]): 61%
CCCCCn1c2ccc([N+](=O)[O-])cc2c(=O)n1Cc1ccccc1	10	0.68	0.67	0.27	–	Activity (J774 [14]): 80.99%; Activity (J774 [15]): 71.75%; Activity (J774 [16]): 54.14%; inhibition (INH) (Mus musculus [10]): 92%; inhibition (Mus musculus [11]): 46%

From ChEMBL document CHEMBL2010648, “Discovery of novel anti-inflammatory drug-like compounds by aligning in silico and in vivo screening: the nitroindazolinone chemotype” (Eur J Med Chem, 2011)
